Assay outcomes (PubChem)
Hits are enriched below; roughly 6% of the tested compounds scored in any of these assays.
Jurkat viability – cytotoxicity toward Jurkat cells | Jurkat E6.1 viability, ATP luminescence, 48 h | inhibition, % at 4 µM | 1.2% of 56,000 active | AID 463;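 active means inhibition above the mean inhibition of all tested compounds plus 3 SD, cut at about 28% in these data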
H69AR growth 86K – growth inhibitors of human H69AR lung tumor cells; H69AR lung tumor viability, ATP luminescence, 72 h; active compounds read low; viability, % at 10 µM; 6% of 85,000 active; AID 598;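 active means viability at or below 40%; inactive means viability above 40%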;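 further: multidrug resistant small cell line overexpressing MRP-1 efflux transporter; 100% = mean luminescence of untreated control wells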
Fibroblast inh – blocks proliferation of human lung fibroblasts | 1.1% of 85,000 active | LL 47 human lung fibroblast viability, ATP luminescence; active compounds read low | viability, % at 10 µM;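 active means viability at or below 50% in the single dose screen; inactive means viability above 50%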;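 further: compound exposure lasted 72 h before the ATP readout; 100% = median luminescence of untreated cell-only wells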
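Material: Human LL 47 lung fibroblast cells | Input: 1,150 cells/well | Buffer or medium: IMEM plus 15% FBS | Compound dosing: 0.1% DMSO in all compound wells | Times: Overnight cell rest, 72 h compound treatment at 37 °C | Signal: CellTiter-Glo luminescence measuring cellular ATP | Measure: % viability versus median cells-only luminescence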
F-actin modifier – alters cytoskeleton assembly in HUVEC cells; HUVEC TNFa F-actin phalloidin imaging, high content; inhibition, % at 2 µM; 0.18% of 91,000 active;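 active means inhibition above the batch mean plus 3 SD and confirmed as a hit by visual image inspection, cut at about 30% in these data, passing the limit was not always enough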
HUVEC prolif 384 – human endothelial cell proliferation inhibition; HUVEC proliferation, CellTiter-Glo luminescence, 72 h; active compounds read low; viability, % at 10 µM (by protocol); 1.1% of 86,000 active; AID 648;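 active means viability at or below 30%; inactive means viability above 30%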;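 further: 100% = median luminescence of DMSO-only cell control wells on each plate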
Pyk2 oligo antag – Pyk2 (human) oligomerization antagonism; Q293 cells, Pyk2 FERM NanoBiT luminescence; active compounds read low; 0.83% of 99,000 active; Q14289; z-score (the deposit names both 25 µM and 10 µM);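 active means Z-score of -3 or lower, scaled per plate to the spread of control and sample wells; inactive means z-score above -3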;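 further: negative z-score means lost luminescence so less FERM oligomerization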
Target sequence (Q14289 whole entry, looked up): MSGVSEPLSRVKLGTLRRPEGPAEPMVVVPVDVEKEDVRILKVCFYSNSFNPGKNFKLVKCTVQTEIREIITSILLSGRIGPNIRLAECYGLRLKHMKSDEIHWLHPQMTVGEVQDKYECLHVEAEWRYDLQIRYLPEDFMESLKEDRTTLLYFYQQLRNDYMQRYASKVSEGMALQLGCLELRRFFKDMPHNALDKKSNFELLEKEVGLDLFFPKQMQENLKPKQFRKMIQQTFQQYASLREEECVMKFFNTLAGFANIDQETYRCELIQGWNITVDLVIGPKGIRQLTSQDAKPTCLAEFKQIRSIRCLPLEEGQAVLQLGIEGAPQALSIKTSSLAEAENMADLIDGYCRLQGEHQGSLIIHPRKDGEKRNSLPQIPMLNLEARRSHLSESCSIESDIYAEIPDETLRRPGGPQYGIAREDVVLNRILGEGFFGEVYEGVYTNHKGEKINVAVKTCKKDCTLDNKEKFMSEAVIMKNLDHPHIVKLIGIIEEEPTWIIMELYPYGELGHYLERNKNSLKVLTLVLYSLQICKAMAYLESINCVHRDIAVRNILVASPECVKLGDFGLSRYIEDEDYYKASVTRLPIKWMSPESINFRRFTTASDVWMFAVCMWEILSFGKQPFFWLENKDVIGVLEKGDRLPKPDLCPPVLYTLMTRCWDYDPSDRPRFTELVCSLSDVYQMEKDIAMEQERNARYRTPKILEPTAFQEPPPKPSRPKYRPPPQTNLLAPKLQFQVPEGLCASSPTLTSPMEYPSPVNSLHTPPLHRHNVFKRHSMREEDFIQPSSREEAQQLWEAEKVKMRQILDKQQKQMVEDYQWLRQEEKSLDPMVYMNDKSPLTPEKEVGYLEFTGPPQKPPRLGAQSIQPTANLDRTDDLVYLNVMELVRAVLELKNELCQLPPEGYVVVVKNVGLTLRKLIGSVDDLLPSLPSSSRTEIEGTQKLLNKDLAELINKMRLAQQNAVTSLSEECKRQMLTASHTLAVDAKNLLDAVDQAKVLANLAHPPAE
Numbers without * were called inactive; · = no result given.

SMILES	Jurkat viability	H69AR growth 86K	Fibroblast inh	F-actin modifier	HUVEC prolif 384	Pyk2 oligo antag
CCCC1(c2ccccc2)NC(=O)N(CC(=O)Nc2sc(-c3ccccc3)cc2C(=O)OCC)C1=O (centres undefined)	·	34*	22*	-12	22*	-1.2
O=C(NCC12CC3CC(CC(C3)C1)C2)c1cc2n(n1)C(C(F)(F)F)CC(c1ccco1)N2 (centres undefined)	3	34*	78	11	55	-1.2
Cn1c(=O)c2ncn(CC(=O)Nc3ccc4oc(-c5cccc6ccccc56)nc4c3)c2n(C)c1=O	-3	101	60	-2	27*	·
O=C1c2oc3ccc(Cl)cc3c(=O)c2C(c2cccc(Br)c2)N1CCO (centres undefined)	-5	26*	103	18	109	-1.9
CCOC(=O)N1CCN(CC(=O)Nc2c(C(=O)OC)[nH]c3ccccc23)CC1	2	44	94	-14	105	1.6
CCn1c(SCC(=O)Nc2nc3ccc(OC)cc3s2)nc2c1c(=O)n(C)c(=O)n2C	4	17*	94	·	73	-1.8
COc1ccc(OC)c(C(c2nnnn2C2CCCC2)N2CCN(c3ccccc3)CC2)c1 (centres undefined)	8	91	95	·	116	-3.5*
O=C(CSc1nnc2c3c4c(sc3ncn12)CCCC4)NCc1ccco1	-3	28*	102	-17	90	1.3
Cc1cc(N2CCCCC2)nc2ccc(NC(=O)c3ccc(Br)o3)cc12	·	44	93	·	34	0.37
COc1ccc(-c2noc(CSc3nc4ccccc4c(=O)n3-c3ccccc3)n2)cc1	2	29*	86	-17	83	-0.87
N#CC1=C(N)C(C#N)(C#N)C(c2cccnc2)C2CC(c3ccccc3)CC=C12 (centres undefined)	·	1.6*	44*	-31	5.9*	-1.4
c1ccc2c(N3CCCC3)nc(-c3ccncc3)nc2c1	-4	56	92	0	76	-0.9
CCOC(=O)Nc1sc2c(c1C#N)CCCC2	·	61	95	-5	106	-0.59
Cc1ccccc1Cn1ccc(NC(=O)CCSc2nc(-c3ccco3)cc(C(F)(F)F)n2)n1	-4	91	98	26	76	-0.96
CCC(c1nnnn1CCc1ccccc1)N(Cc1ccco1)Cc1cc2c(C)ccc(C)c2[nH]c1=O (centres undefined)	-11	24*	87	-2	78	1.4
COc1ccc(/C=N/N2C(=O)CSC2=S)cc1	·	110	110	-5	104	-0.15
CCN(CC)S(=O)(=O)c1ccc(N2CCN(S(=O)(=O)c3ccccc3C#N)CC2)nc1	·	38*	92	4	92	-0.35
COc1ccc(NC(=O)CC2C(=O)N(c3cccc(C)c3)C(=O)N2C2CCCCC2)cc1 (centres undefined)	·	108	102	-12	106	-2.4
CC(C)(C)NC(=O)NC(=O)COC(=O)c1cc(=O)[nH]c2ccccc12	·	91	94	-3	91	-3.8*
CC(C(=O)NCc1ccco1)n1nc(-c2ccccc2)c2cc(Cl)ccc21 (centres undefined)	-7	35*	82	-13	67	·
Cc1ccc2cccc(NC(=S)NC(=O)c3c(Br)cnn3C)c2n1	·	26*	82	-8	62	-0.97
CCOc1ccc(OCCOc2ncnc3ccccc23)cc1	·	101	93	10	110	1.4
CC(C)=CCCC(C)NC(=O)NC1CCCCC1 (centres undefined)	6	95	107	-5	98	-0.63
Nn1c(SCC(=O)NC2CCCCC2)nnc1-c1ccc(Cl)cc1	-5	100	103	8	116	0.32
Nc1nnnn1/N=C/c1ccccc1OCc1ccc(Cl)cc1Cl	0	·	·	4	·	-0.81
SMILES	Jurkat viability	H69AR growth 86K	Fibroblast inh	F-actin modifier	HUVEC prolif 384	Pyk2 oligo antag
Cc1ccc2[nH]c3c(N4CCN(Cc5ccccc5)CC4)ncnc3c2c1	·	71	77	7	14*	-1.8
COc1ccc2c(CC(=O)OCC(=O)NC(=O)c3cccn3C)coc2c1	·	98	104	-18	95	0.47
COC(=O)c1oc2ccc(Br)cc2c1NC(=O)CN1CCN(C)CC1	-6	88	92	6	85	-0.04
CS(=O)(=O)c1ccc(Sc2nc3ccccc3[nH]2)c([N+](=O)[O-])c1	·	1.1*	97	8	100	0.35
COC(=O)Cc1c[nH]c2cccc(OCC(O)CN(Cc3ccc([N+](=O)[O-])cc3)C(C)(C)C)c12 (centres undefined)	·	40*	97	15	84	-0.89
O=C(CNc1cccc2ccccc12)N/N=C/C(Br)=C/c1ccccc1	·	25*	81	4	47	-1.9
COc1ccc(-n2c(N3CCN(C)CC3)nc3sc4c(c3c2=O)CCCCC4)cc1	6	22*	62	·	22*	0.21
CCn1c2ccccc2c2cc(NC(=O)CSc3nnc(-c4cccc(OC)c4)n3N)ccc21	·	·	·	24	·	-1.4
Cc1ccccc1N/C=C/C(=C(C#N)C#N)N(C)C	·	·	·	0	·	0.9
CCCNc1nc(Nc2ccc(C)cc2)nc(N2CCCC2)n1	·	35*	66	4	30	-0.35
COc1ccc(OCC(=O)N2CCN(C(=O)Cc3ccccc3)CC2)cc1	2	94	103	2	106	0.29
Cc1ccc(C(=O)N2CCN3C(=O)c4ccccc4C23c2ccc(Cl)cc2)cc1 (centres undefined)	·	33*	61	-6	66	-1.4
O=C(CSc1nc2ccccc2nc1SCC(=O)N1CCCCC1)N1CCCCC1	-1	·	·	5	·	-1.1
O=C(O)c1ccc(Sc2nnc(-c3cccc(Br)c3)o2)c([N+](=O)[O-])c1	·	100	94	16	83	0.38
O=C(c1cc(-c2cccs2)on1)N1CCCc2ccccc21	0	93	97	·	91	·
CN(C)CCNC(=O)c1coc(=O)c(Br)c1	0	64	106	9	112	-0.24
CC(C)c1cc(C(=O)Nc2cc(Br)ccc2O)no1	·	73	94	-1	99	-1.4
Cc1oc2cc(O)ccc2c(=O)c1Oc1ccc2ccccc2c1	·	93	104	13	103	-1.9
Cc1ccc(-n2nc3c(n2)/C(=N/O)CC/C3=N\O)cc1	·	57	84	-13	73	-2.8
Oc1ccccc1-c1cc(C(F)(F)C(F)F)nc(-c2ccccc2)n1	-1	88	95	6	90	0.23
COc1cccc(NC(=O)COc2ccc(N3CC(C(=O)NCC(C)C)CC3=O)cc2)c1 (centres undefined)	0	87	92	9	92	0.43
CC1CCN(S(=O)(=O)c2ccc3c(c2)C(=NO)c2cc(S(=O)(=O)N4CCC(C)CC4)ccc2-3)CC1	·	0.9*	2.3*	-29	2.8*	-2.8
